Here are results for one compound from ChEMBL document CHEMBL3085642, “Synthesis and evaluation of novel 4-nitropyrrole-based 1,3,4-oxadiazole derivatives as antimicrobial and anti-tubercular agents” (Eur J Med Chem, 2013).

One test has as its system Vero. Put plainly: Cytotoxicity against african green monkey Vero cells after 72 hrs by MTT assay. Format: cell-based. As to conditions: Chlorocebus sabaeus. In a few lines: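 Vero cells were exposed to compounds for 72 h. Viability was measured by cellular conversion of MTT into formazan (non-radioactive proliferation assay), and the cytotoxic concentration was reported as IC50.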

The test system of test [1] is Candida albicans. Kind of test: Ratio of ampotericin-B MIC to compound MIC against Candida albicans. Format: functional.
Test [2] deals with Staphylococcus aureus. Kind of test: Ratio of ciprofloxacin MIC to compound MIC against methicillin-resistant Staphylococcus aureus ATCC 43866. The format is functional.
For test [3], the system named is Staphylococcus aureus. Kind of test: Ratio of ciprofloxacin MIC to compound MIC against methicillin-susceptible Staphylococcus aureus ATCC 35556. Format: functional.
Test [4] concerns Bacillus spizizenii. Put plainly: Ratio of ciprofloxacin MIC to compound MIC against Bacillus subtilis ATCC 6633. The format is functional.
Test [5] deals with Staphylococcus aureus. Kind of test: Ratio of ciprofloxacin MIC to compound MIC against Staphylococcus aureus ATCC 25923. The format is functional.
Test [6] relates to Mycobacterium tuberculosis. Put plainly: Antitubercular activity against Mycobacterium tuberculosis H37Rv after 7 days by resazurin microtitre assay. The format is functional. As to conditions: 168 h. On the technique in general: Alamar Blue is a resazurin reagent that responds to reducing activity.
For test [7], the system named is Candida albicans. Put plainly: Antifungal activity against Candida albicans after 48 hrs by two fold agar dilution method. Format: functional. In a few lines: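 Two-fold serial dilutions in DMSO were tested against C. albicans by agar dilution. Cultures were incubated for 48 h at 35 °C and growth was monitored. MIC was taken as the lowest concentration (highest dilution) that arrested fungal growth.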

Test [8] relates to Staphylococcus aureus. Kind of test: Antibacterial activity against methicillin-resistant Staphylococcus aureus ATCC 43866 by broth dilution method. The format is functional. On the technique in general: Dilution methods test growth across graded concentrations, often in twofold steps.
Test [9] concerns Staphylococcus aureus. Put plainly: Antibacterial activity against methicillin-susceptible Staphylococcus aureus ATCC 35556 by broth dilution method. Format: functional.
Another test concerns Klebsiella pneumoniae. Kind of test: Antibacterial activity against Klebsiella pneumoniae by two fold broth dilution method. The format is functional.
For another test, the system named is Escherichia coli. Kind of test: Antibacterial activity against Escherichia coli ATCC 25922 by two fold broth dilution method. The format is functional.
The test system of test [10] is Bacillus spizizenii. Put plainly: Antibacterial activity against Bacillus subtilis ATCC 6633 by two fold broth dilution method. Format: functional.
Test [11] concerns Staphylococcus aureus. Put plainly: Antibacterial activity against Staphylococcus aureus ATCC 25923 by two fold broth dilution method. The format is functional.

Values after ≈ are worked out from the molar mass of the structure shown.

In the case of `Cn1cc([N+](=O)[O-])cc1-c1nnc(-c2ccc[nH]2)o1`, the midpoint of inhibition with Vero, the IC50, lay at 208 µM. The Ratio is on record as 3 in the test on Candida albicans [1]; 2 with Staphylococcus aureus [2]; 2 with Staphylococcus aureus [3]; 2 in the test with Bacillus spizizenii [4]; 3 with Staphylococcus aureus [5]. Further, the MIC – broadly, the lowest concentration that inhibits growth of the organism – in test [6] came to 29.3 µg/mL (≈ 113 µM); with Candida albicans [7], 0.78 µg/mL (≈ 3.01 µM); against Staphylococcus aureus [8], 0.78 µg/mL (≈ 3.01 µM); against Staphylococcus aureus [9], 0.39 µg/mL (≈ 1.5 µM); in the test with Klebsiella pneumoniae, 12.5 µg/mL (≈ 48.2 µM); in the test with Escherichia coli it was 1.56 µg/mL (≈ 6.02 µM). Besides, the MIC with Bacillus spizizenii [10] turned out to be 0.78 µg/mL (≈ 3.01 µM); against Staphylococcus aureus [11], 0.39 µg/mL (≈ 1.5 µM).
